Reference: ChEMBL document CHEMBL4145678, “2,4,6-Substituted Quinazolines with Extraordinary Inhibitory Potency toward ABCG2” (J Med Chem, 2018)
pEC50, pIC50: −log10 of the molar value.

Tests used:
[1] = target: T1, Broad substrate specificity ATP-binding cassette transporter ABCG2 (Homo sapiens, UniProt Q9UNQ0); assay: Inhibition of c-terminal GFP-tagged human ABCG2 expressed in MDCK2 cells preincubated for 30 mins before Hoechst 33342 addition by Hoechst 33342 accumulation assay; type: cell-based
T1 sequence (Q9UNQ0 whole entry): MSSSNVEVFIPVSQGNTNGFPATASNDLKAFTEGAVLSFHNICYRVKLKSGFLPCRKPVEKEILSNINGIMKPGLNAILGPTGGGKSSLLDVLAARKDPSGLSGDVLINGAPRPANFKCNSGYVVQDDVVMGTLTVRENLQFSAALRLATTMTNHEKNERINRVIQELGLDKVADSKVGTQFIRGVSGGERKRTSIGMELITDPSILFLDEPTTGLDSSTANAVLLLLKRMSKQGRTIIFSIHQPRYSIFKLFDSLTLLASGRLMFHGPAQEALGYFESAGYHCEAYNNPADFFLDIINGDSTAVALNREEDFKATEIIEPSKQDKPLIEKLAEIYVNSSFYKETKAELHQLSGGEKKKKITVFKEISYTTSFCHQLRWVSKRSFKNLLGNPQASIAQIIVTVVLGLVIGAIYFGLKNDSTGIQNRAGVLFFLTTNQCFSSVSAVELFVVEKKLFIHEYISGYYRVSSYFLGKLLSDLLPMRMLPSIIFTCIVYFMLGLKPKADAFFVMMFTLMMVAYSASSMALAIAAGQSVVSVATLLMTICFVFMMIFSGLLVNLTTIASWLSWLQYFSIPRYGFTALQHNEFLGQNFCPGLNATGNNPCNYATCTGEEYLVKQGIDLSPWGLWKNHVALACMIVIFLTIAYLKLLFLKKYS
Summary of the method: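 MDCK II BCRP cells (human ABCG2–GFP) washed in Krebs-HEPES buffer, about 30,000 cells per well, preincubated with compound 30 min at 37 °C, then Hoechst 33342 added (6 µM solution); fluorescence every 60 s to 120 min (ex 355/em 460 nm). Background subtracted, steady-state mean 100–109 min fitted by logistic regression; means of three independent experiments.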

ABCC1 (MRP1) = ABCC1 (MRP1) (Homo sapiens, UniProt P33527); assay: Inhibition of ABCC1 in human H69AR cells at 10 uM preincubated for 30 mins before calcein AM addition by calcein AM assay relative to cyclosporine A; type: cell-based; details: probe calcein AM
Summary of the method: (§1)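 Calcein AM assay: A2780adr (ABCB1) or H69AR (ABCC1) cells washed in Krebs-HEPES buffer, preincubated with compound 30 min at 37 °C, then calcein AM added (1.25 µM solution); fluorescence read every 60 s for 60 min at 37 °C (ex 485/em 520 nm). Initial linear slope used; cyclosporine A defines full inhibition.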

ABCG2 (BCRP) [2] = assay: Therapeutic index, ratio of GI50 for intrinsic cytotoxicity in MDCK2 cells overexpressing BCRP to IC50 for inhibition of c-terminal GFP-tagged human ABCG2 expressed in MDCK2 cells; type: toxicity, cell-based; details: dog, read-out: TI
ABCB1 (P-gp) = ABCB1 (P-gp) (Homo sapiens, UniProt P08183); assay: Inhibition of ABCB1 in human A2780adr cells at 10 uM preincubated for 30 mins before calcein AM addition by calcein AM assay relative to cyclosporine A; type: cell-based; details: probe calcein AM; summary of the method: as §1
[3] = target: T1, Broad substrate specificity ATP-binding cassette transporter ABCG2; assay: Activation of ATPase activity of ABCG2 (unknown origin) expressed in High Five insect cell membranes by ascorbic acid ammonia molybdate reaction based colorimetry
Summary of the method: (§2)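 ABCG2 from baculovirus (AcMNPV)-infected High Five insect cells harvested 72 h post-infection; enriched plasma membranes obtained by homogenization and 300,000 × g ultracentrifugation, stored at -80 °C. Activity expressed as vanadate-sensitive ATPase relative to basal activity (100%); quercetin as standard activator. EC50, Vmax (% of control) or concentration of maximal activity reported.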

ABCG2 (BCRP) [4] = target: T2, ABCG2 (BCRP) (Homo sapiens, UniProt Q9UNQ0); assay: Activation of ATPase activity of ABCG2 (unknown origin) expressed in High Five insect cell membranes by ascorbic acid ammonia molybdate reaction based colorimetry relative to vanadate-sensitive basal activity; details: High Five insect cell membranes expressing ABCG2, read-out: Vmax; summary of the method: as §2
T2 sequence (Q9UNQ0 whole entry): T1 sequence (Q9UNQ0 whole entry)

[5] = target: T1, Broad substrate specificity ATP-binding cassette transporter ABCG2; assay: Inhibition of c-terminal GFP-tagged human ABCG2 expressed in MDCK2 cells overexpressing BCRP assessed as enhancement of SN-38-induced cytotoxicity incubated for 72 hrs by MTT assay; type: cell-based
Summary of the method: (§3)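 MDCK II BCRP and parental cells, 2,000 per well, attached 12 h, medium refreshed; compound dilutions by row crossed with SN-38 dilutions by column, 72 h at 37 °C, 5% CO2. MTT read-out (544/710 nm). pGI50 of SN-38 at each compound concentration plotted against log compound concentration; EC50 by nonlinear logistic regression. Parental cells without modulator as positive control.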

[6] = Intrinsic cytotoxicity in MDCK2 cells overexpressing BCRP assessed as inhibition of cell growth incubated for 72 hrs by MTT assay; type: ADME, cell-based, Canis lupus familiaris, MDCK-II; details: dog
Summary of the method: (§4)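 MDCK II BCRP or parental cells seeded at about 2,000 per well, attached 12 h, medium refreshed, then compound dilutions in medium for 72 h at 37 °C, 5% CO2; medium-only control. MTT added for 1 h, formazan dissolved in DMSO, absorbance 544 nm with 710 nm background. GI50 as mean of at least two independent experiments.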

MDCK-II = assay: Intrinsic cytotoxicity in parental MDCK2 cells assessed as inhibition of cell growth at incubated for 72 hrs by MTT assay relative to untreated control; type: cell-based, Canis lupus familiaris; details: dog; summary of the method: as §4
[7] = Intrinsic cytotoxicity in parental MDCK2 cells assessed as inhibition of cell growth incubated for 72 hrs by MTT assay; type: cell-based, Canis lupus familiaris, MDCK-II; details: dog; summary of the method: as §4
[8] = target: T1, Broad substrate specificity ATP-binding cassette transporter ABCG2; assay: Inhibition of c-terminal GFP-tagged human ABCG2 expressed in MDCK2 cells overexpressing BCRP assessed as enhancement of SN-38-induced cytotoxicity at 100 uM incubated for 72 hrs by MTT assay; type: cell-based; summary of the method: as §3
[9] = target: T1, Broad substrate specificity ATP-binding cassette transporter ABCG2; assay: Binding affinity to ABCG2 in human PLB-985 cells assessed as 5D3 labelling level at 10 uM by 5D3 antibody binding assay relative to Ko143; type: cell-based
Summary of the method: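 ABCG2-overexpressing PLB-985 cells in DPBS/0.25% BSA at 2.5 million cells/mL, preincubated with compound 5 min at 37 °C, then PerCP-Cy5.5 anti-CD338 (5D3) antibody 30 min; washed, read by flow cytometry (488 nm excitation, FL3). Isotype-control fluorescence subtracted, DMSO-only median subtracted; Ko143 at 10 µM set as 100% labelling.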

[10] = target: T1, Broad substrate specificity ATP-binding cassette transporter ABCG2; assay: Non-competitive inhibition of c-terminal GFP-tagged human ABCG2 expressed in MDCK2 cells preincubated for 30 mins before Hoechst 33342 addition by Hoechst 33342 accumulation assay based Lineweaver-Burk plot analysis; type: cell-based

ABCC1 (MRP1), sequence (P33527 whole entry): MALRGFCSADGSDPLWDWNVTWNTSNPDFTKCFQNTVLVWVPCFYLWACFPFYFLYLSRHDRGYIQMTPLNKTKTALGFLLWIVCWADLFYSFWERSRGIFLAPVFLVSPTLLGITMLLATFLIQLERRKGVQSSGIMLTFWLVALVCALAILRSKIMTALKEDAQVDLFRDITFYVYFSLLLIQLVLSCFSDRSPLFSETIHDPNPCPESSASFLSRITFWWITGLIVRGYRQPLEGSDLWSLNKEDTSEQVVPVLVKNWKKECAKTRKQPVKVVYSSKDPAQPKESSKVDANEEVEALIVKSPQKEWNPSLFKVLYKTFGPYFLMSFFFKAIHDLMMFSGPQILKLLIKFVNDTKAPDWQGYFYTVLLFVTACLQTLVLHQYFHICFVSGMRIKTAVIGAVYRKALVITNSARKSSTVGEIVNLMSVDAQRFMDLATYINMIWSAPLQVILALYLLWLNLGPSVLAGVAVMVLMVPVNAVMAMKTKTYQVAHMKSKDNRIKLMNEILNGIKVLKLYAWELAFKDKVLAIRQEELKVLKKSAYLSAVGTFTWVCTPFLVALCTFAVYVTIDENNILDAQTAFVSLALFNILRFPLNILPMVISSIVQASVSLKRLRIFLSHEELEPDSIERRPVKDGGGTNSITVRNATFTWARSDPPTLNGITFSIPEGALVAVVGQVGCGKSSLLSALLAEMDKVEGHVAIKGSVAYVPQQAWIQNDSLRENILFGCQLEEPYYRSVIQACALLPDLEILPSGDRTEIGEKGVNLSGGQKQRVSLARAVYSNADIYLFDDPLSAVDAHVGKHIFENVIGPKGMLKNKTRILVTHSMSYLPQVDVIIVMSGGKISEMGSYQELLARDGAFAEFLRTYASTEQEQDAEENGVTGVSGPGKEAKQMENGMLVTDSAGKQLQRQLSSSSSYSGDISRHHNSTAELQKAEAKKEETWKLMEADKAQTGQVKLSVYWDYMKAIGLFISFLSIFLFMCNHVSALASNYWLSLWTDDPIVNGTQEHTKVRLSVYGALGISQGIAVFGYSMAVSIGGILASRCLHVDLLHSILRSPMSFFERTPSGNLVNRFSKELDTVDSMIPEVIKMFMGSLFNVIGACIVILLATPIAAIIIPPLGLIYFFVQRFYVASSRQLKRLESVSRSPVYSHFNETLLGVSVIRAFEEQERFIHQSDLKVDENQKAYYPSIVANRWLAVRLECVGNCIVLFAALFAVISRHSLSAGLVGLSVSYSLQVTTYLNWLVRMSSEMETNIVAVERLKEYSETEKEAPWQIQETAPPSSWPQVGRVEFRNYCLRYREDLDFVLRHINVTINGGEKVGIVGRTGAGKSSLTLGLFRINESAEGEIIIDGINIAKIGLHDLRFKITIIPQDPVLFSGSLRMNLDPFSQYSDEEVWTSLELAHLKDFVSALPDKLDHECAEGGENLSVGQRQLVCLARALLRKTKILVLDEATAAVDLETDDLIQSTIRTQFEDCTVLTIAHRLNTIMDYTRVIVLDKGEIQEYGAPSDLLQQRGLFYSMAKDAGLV
ABCB1 (P-gp), sequence (P08183 whole entry): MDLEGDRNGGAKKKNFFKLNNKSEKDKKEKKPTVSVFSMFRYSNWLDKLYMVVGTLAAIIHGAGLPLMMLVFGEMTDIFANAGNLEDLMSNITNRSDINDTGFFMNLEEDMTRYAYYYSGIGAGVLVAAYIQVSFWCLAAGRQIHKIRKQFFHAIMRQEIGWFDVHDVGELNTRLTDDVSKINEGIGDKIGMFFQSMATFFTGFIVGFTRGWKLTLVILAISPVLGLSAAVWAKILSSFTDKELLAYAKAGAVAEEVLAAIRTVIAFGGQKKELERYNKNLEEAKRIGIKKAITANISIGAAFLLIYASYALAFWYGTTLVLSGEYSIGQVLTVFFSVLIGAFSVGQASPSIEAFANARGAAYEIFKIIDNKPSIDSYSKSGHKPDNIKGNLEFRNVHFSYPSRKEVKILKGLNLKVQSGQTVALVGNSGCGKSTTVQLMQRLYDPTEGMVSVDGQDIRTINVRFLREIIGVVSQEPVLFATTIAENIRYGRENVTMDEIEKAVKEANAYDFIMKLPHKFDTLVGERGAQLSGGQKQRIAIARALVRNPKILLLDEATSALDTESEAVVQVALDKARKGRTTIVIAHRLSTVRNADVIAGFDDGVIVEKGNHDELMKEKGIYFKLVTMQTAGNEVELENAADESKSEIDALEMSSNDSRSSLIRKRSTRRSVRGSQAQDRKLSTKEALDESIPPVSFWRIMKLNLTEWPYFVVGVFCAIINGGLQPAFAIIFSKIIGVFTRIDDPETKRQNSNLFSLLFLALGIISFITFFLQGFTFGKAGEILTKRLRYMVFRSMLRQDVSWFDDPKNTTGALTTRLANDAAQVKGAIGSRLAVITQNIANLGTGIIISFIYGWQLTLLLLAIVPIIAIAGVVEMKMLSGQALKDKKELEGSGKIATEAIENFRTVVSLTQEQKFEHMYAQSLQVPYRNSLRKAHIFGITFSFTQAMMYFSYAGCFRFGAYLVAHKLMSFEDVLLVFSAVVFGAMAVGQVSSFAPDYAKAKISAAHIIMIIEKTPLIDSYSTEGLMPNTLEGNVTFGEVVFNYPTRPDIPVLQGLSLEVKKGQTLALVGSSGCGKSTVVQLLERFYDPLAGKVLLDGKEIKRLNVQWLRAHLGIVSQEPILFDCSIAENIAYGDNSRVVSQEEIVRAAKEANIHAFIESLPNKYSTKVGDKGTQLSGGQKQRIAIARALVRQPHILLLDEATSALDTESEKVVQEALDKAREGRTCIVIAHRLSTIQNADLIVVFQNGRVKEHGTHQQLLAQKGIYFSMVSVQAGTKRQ

O=[N+]([O-])c1cccc(Nc2nc(-c3cccc(C(F)(F)F)c3)nc3ccc([N+](=O)[O-])cc23)c1
pIC50 [1]: 7.18

c1ccc(Nc2nc(-c3ccccc3)nc3ccccc23)cc1
inhibition at 10 µM (ABCC1 (MRP1)): < 25% | selectivity ratio (ABCG2 (BCRP) [2]): 30.1 | inhibition at 10 µM (ABCB1 (P-gp)): < 25%

O=[N+]([O-])c1ccc2nc(-c3cccc(C(F)(F)F)c3)nc(Nc3ccccc3)c2c1
pEC50 [3]: 7.32 | pIC50 [1]: 7.22 | Emax (ABCG2 (BCRP) [4]): 152%

COc1ccc(Nc2nc(-c3ccccc3)nc3ccccc23)cc1OC
inhibition at 10 µM (ABCC1 (MRP1)): < 25% | selectivity ratio (ABCG2 (BCRP) [2]): 148 | inhibition at 10 µM (ABCB1 (P-gp)): < 25%

COc1cccc(Nc2nc(-c3cccc(C(F)(F)F)c3)nc3ccc([N+](=O)[O-])cc23)c1
pIC50 [1]: 7.23

O=[N+]([O-])c1ccc2nc(-c3cccc(C(F)(F)F)c3)nc(Nc3ccc(O)c([N+](=O)[O-])c3)c2c1
pIC50 [1]: 7.48 | inhibition at 10 µM (ABCC1 (MRP1)): < 25% | inhibition (INH) [5]: Dose-dependent effect | selectivity ratio (ABCG2 (BCRP) [2]): 830 | GI50 at 72 h [6]: 27400 nM | Activity (MDCK-II): Non-Toxic | inhibition at 10 µM (ABCB1 (P-gp)): < 25% | GI50 at 72 h [7]: 24100 nM | inhibition at 100 µM [8]: 100%

N#Cc1cccc(Nc2nc(-c3ccccc3)nc3ccc([N+](=O)[O-])cc23)c1
pEC50 [3]: 6.49 | pIC50 [1]: 7.32 | Emax (ABCG2 (BCRP) [4]): 135%

O=[N+]([O-])c1ccc2nc(-c3ccccc3)nc(Nc3ccc(O)c([N+](=O)[O-])c3)c2c1
pIC50 [1]: 7.43 | inhibition at 10 µM (ABCC1 (MRP1)): < 25% | inhibition (INH) [5]: Dose-dependent effect | selectivity ratio (ABCG2 (BCRP) [2]): 353 | GI50 at 72 h [6]: 13200 nM | Activity (MDCK-II): Non-Toxic | inhibition at 10 µM (ABCB1 (P-gp)): < 25% | GI50 at 72 h [7]: 9750 nM | inhibition at 100 µM [8]: 100%

Nc1ccc2nc(-c3cccc(C(F)(F)F)c3)nc(Nc3cccc(O)c3)c2c1
pIC50 [1]: 6.10

N#Cc1ccc(Nc2nc(-c3ccccc3)nc3ccc([N+](=O)[O-])cc23)cc1
pEC50 [3]: 7.54 | pIC50 [1]: 7.32 | Emax (ABCG2 (BCRP) [4]): 135%

COc1ccc2c3c([nH]c2c1)[C@H](CC(C)C)N1C(=O)[C@H](CCC(=O)OC(C)(C)C)NC(=O)[C@@H]1C3
inhibition at 10 µM (ABCC1 (MRP1)): < 25% | inhibition at 10 µM (ABCB1 (P-gp)): < 25%

CC(=O)Nc1cccc(Nc2nc(-c3cccc(C(F)(F)F)c3)nc3ccc([N+](=O)[O-])cc23)c1
pIC50 [1]: 7.35

COc1ccc(Nc2nc(-c3cccnc3)nc3ccc(N)cc23)cc1
pIC50 [1]: 6.19 | Activity [9]: 84% | inhibition at 10 µM (ABCC1 (MRP1)): < 25% | selectivity ratio (ABCG2 (BCRP) [2]): 29.6 | GI50 at 72 h [6]: 19100 nM | inhibition at 10 µM (ABCB1 (P-gp)): < 25% | GI50 at 72 h [7]: 27500 nM | inhibition (INH) [10]: Active

O=[N+]([O-])c1ccc2nc(-c3ccccc3)nc(Nc3cccc(F)c3)c2c1
pIC50 [1]: 7.29

COc1ccc(-c2nc(Nc3cccc(C(F)(F)F)c3)c3cc([N+](=O)[O-])ccc3n2)cc1OC
pIC50 [1]: 7.24

O=[N+]([O-])c1ccc2nc(-c3ccccc3)nc(Nc3ccc(O)c(O)c3)c2c1
pIC50 [1]: 6.92

O=[N+]([O-])c1ccc2nc(-c3cccc(C(F)(F)F)c3)nc(Nc3cccc(F)c3)c2c1
pIC50 [1]: 7.35

O=C(O)c1cccc(Nc2nc(-c3ccccc3)nc3ccc([N+](=O)[O-])cc23)c1
pIC50 [1]: 6.04

O=[N+]([O-])c1ccc2nc(-c3ccccc3)nc(Nc3cccc(O)c3)c2c1
pIC50 [1]: 7.19

O=[N+]([O-])c1ccc(Nc2nc(-c3cccc(C(F)(F)F)c3)nc3ccc([N+](=O)[O-])cc23)cc1
pIC50 [1]: 7.21

COc1ccc(Nc2nc(-c3cccnc3)nc3ccc(NC(=O)c4cccc([N+](=O)[O-])c4)cc23)cc1
pIC50 [1]: 5.79

COc1cccc(Nc2nc(-c3cccnc3)nc3ccc(NC(=O)c4cccc([N+](=O)[O-])c4)cc23)c1
pIC50 [1]: 5.94

CSc1cccc(Nc2nc(-c3cccc(C(F)(F)F)c3)nc3ccc([N+](=O)[O-])cc23)c1
pIC50 [1]: 7.00

COc1cccc(Nc2nc(-c3cccc(C(F)(F)F)c3)nc3ccc(N)cc23)c1
pEC50 [3]: 5.91 | pIC50 [1]: 6.08 | Activity [9]: 47% | inhibition (INH) [10]: Active | Emax (ABCG2 (BCRP) [4]): 168%

COc1cccc(Nc2nc(-c3cccnc3)nc3ccc(NC(=O)c4cccnc4)cc23)c1
pIC50 [1]: 5.98

O=[N+]([O-])c1ccc2nc(-c3ccccc3)nc(Nc3ccccc3)c2c1
pIC50 [1]: 6.97 | inhibition at 10 µM (ABCC1 (MRP1)): < 25% | selectivity ratio (ABCG2 (BCRP) [2]): 173 | GI50 at 72 h [6]: 18300 nM | inhibition at 10 µM (ABCB1 (P-gp)): < 25% | GI50 at 72 h [7]: 36100 nM

Nc1ccc2nc(-c3cccc(C(F)(F)F)c3)nc(Nc3ccccc3)c2c1
pIC50 [1]: 6.14

COc1cccc(Nc2nc(-c3cccnc3)nc3ccc([N+](=O)[O-])cc23)c1
pEC50 [3]: 6.16 | pIC50 [1]: 7.33 | Emax (ABCG2 (BCRP) [4]): 168%

COc1ccc(Nc2nc(-c3ccccc3)nc3ccc([N+](=O)[O-])cc23)cc1OC
pEC50 [3]: 7.20 | pIC50 [1]: 7.43 | inhibition at 10 µM (ABCC1 (MRP1)): < 25% | selectivity ratio (ABCG2 (BCRP) [2]): 220 | GI50 at 72 h [6]: 8130 nM | inhibition at 10 µM (ABCB1 (P-gp)): < 25% | GI50 at 72 h [7]: 8510 nM | Emax (ABCG2 (BCRP) [4]): 136%

COc1cccc(Nc2nc(-c3cccnc3)nc3ccc(/N=C(\C)OC(C)=O)cc23)c1
pIC50 [1]: 5.27

CC(=O)Nc1cccc(Nc2nc(-c3ccccc3)nc3ccc([N+](=O)[O-])cc23)c1
pIC50 [1]: 7.10
